23 molecules from ChEMBL document CHEMBL2157978, “Design, synthesis, and biological evaluation of nonsteroidal cycloalkane[d]isoxazole-containing androgen receptor modulators” (J Med Chem, 2012) can be followed below.

The target of assay [1] is Luciferin 4-monooxygenase (Photinus pyralis) (UniProt P08659). In words: Inhibition of Photinus pyralis recombinant luciferase at 10 uM incubated for 20 mins. The method, boiled down: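 Purified firefly luciferase diluted to 0.1 μg/mL in 1x Reporter Lysis Buffer, with compound added from ethanol stocks (10⁻³–10⁻⁷ mol/L dilutions) in triplicate. Incubated 20 min at rt, then luciferase substrate added and luminescence read. Blank (lysis buffer) and ethanol-vehicle controls were included.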

Assay [2] concerns the target T1, Androgen receptor (Homo sapiens, UniProt P10275).
T1 sequence (P10275 whole entry): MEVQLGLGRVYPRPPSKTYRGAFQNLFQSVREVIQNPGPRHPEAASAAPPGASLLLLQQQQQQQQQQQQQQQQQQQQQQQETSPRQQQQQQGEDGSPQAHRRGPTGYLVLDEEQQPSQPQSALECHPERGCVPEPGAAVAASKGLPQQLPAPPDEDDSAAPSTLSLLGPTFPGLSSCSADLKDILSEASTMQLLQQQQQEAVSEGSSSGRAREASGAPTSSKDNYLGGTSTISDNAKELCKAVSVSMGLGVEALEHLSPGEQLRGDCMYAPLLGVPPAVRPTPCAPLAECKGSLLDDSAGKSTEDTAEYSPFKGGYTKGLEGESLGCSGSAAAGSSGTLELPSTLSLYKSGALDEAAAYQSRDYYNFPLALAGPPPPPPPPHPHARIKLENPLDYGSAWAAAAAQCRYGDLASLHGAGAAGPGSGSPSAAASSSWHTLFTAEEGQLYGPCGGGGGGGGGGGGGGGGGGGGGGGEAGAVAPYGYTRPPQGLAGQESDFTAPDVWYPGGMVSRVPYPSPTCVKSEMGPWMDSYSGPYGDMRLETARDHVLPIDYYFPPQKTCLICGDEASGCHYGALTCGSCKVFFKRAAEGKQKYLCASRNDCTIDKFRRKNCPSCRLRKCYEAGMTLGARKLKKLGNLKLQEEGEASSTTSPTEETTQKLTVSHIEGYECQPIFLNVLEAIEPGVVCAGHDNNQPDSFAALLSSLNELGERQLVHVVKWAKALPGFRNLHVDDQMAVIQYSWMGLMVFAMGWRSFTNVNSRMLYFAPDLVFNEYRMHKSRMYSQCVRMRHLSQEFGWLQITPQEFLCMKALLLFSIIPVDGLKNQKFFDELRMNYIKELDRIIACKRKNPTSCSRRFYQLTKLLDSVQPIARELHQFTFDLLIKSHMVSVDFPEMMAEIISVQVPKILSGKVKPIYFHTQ
In words: Displacement of [3H]R1881 from wild type human androgen receptor expressed in COS-1 cells co-transfected with pSG5 after 2 hrs by scintillation assay. A general note: Loss of bound radioactivity is the signal in a displacement assay; it reports binding, not function.

Assay [3] addresses T2, Androgen receptor (Homo sapiens) (UniProt P10275).
T2 sequence (whole entry): T1 sequence (P10275 whole entry)
In words: Agonist activity at wild type human androgen receptor expressed in COS-1 cells co-transfected with pSG5 assessed as effect on testosterone induced luciferase activity at 10 uM after 18 hrs relative untreated control. It counts as functional, cell-based.

The subject of assay [4] is T3, Androgen receptor (Homo sapiens), P10275 [W742L].
T3 sequence (whole entry): T1 sequence (P10275 whole entry) with W742L
In words: Antagonist activity at human Androgen receptor W741L mutant expressed in COS-1 cells co-transfected with pSG5 assessed as reduction in testosterone induced luciferase activity at 10 uM after 18 hrs relative untreated control. The assay is classed as functional, cell-based. The method, boiled down: (§1)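 COS-1 cells were grown in DMEM with dextran-charcoal-treated FBS (2.5% during transfection). They were transfected for 24 h with pSG5-hART877A or pSG5-hARW741L, plus the pProbasin(−285/+32)-Luc reporter and a pCMVβ control.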

Assay [5] relates to Androgen receptor (Homo sapiens), P10275 [T878A]. In words: Antagonist activity at human Androgen receptor T877A mutant expressed in COS-1 cells co-transfected with pSG5 assessed as reduction in testosterone induced luciferase activity at 10 uM after 18 hrs relative untreated control. The assay is classed as functional, cell-based. In a few lines:
as §1

The target of assay [6] is T2, Androgen receptor (Homo sapiens). In words: Agonist activity at wild type human androgen receptor expressed in COS-1 cells co-transfected with pSG5 assessed as effect on testosterone induced luciferase activity at 1 nM to 10 uM after 18 hrs relative untreated control. The assay is classed as functional, cell-based. The method, boiled down:
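COS-1 cells were seeded in DMEM with 10% dextran-charcoal-treated FBS. After switching to 2.5% FBS, they were transfected for 24 h with pSG5-hAR, the pProbasin(−285/+32)-Luc reporter and a pCMVβ internal control. […] Luciferase was normalized to β-galactosidase and protein.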

Assay [7] shares this target. In words: Potency index, ratio of RBA of hydroxyflutamide to RBA of compound for human androgen receptor.
Assay [8] shares this target. The assay can be described thus: Potency index, ratio of RBA of (R)-bicalutamide to RBA of compound for human androgen receptor.

The structures appear in SMILES notation. Where a chain is given by its changes, count along the chain named. “And” between values parts separate entries of the source, which are not always exact repeats. Equal values may be shown once. The source made the active and inactive calls.

Luciferin 4-monooxygenase (Photinus pyralis), sequence (P08659 whole entry): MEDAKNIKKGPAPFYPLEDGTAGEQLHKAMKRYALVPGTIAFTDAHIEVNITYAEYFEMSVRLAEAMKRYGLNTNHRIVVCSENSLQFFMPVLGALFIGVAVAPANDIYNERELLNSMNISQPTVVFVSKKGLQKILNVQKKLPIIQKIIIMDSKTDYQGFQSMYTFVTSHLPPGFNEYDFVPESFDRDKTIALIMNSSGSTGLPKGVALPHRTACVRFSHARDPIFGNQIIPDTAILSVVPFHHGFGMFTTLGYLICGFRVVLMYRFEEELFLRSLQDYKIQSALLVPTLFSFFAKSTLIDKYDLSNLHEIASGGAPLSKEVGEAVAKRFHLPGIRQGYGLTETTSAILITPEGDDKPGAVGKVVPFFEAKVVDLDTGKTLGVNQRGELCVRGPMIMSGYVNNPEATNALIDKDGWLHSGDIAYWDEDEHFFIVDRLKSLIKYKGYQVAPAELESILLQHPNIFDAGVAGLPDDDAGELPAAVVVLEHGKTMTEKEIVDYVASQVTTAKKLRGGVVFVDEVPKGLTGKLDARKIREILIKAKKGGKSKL
Androgen receptor (Homo sapiens), P10275 [T878A], sequence (P10275 whole entry T878A): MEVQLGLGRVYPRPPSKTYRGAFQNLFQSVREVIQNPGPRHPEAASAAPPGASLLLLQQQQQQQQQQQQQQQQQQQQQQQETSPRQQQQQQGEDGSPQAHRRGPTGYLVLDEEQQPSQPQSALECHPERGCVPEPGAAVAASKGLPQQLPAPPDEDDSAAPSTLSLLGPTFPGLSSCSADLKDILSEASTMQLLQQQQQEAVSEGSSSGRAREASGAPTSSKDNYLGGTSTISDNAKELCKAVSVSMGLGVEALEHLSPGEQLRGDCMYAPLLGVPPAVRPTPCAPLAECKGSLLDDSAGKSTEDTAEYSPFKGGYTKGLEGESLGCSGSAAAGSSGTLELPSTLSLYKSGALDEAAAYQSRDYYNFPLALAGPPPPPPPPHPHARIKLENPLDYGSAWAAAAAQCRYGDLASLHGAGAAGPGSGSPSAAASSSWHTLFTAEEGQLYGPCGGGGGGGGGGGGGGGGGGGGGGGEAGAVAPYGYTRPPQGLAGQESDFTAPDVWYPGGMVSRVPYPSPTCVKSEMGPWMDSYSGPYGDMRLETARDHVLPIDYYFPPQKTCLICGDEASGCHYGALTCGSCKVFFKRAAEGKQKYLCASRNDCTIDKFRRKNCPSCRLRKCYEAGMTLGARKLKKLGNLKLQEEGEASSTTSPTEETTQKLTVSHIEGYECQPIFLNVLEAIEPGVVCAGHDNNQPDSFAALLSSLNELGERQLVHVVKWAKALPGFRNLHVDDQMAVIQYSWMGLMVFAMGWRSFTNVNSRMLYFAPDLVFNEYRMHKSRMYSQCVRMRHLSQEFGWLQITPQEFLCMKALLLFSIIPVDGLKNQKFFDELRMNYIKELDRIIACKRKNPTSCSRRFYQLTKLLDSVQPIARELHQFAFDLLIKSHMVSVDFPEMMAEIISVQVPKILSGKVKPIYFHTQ

As for `Fc1ccc(C2=NOC3CCCCC23)cc1C(F)(F)F` (racemic), the inhibition result in assay [1] was “inactive”. The molecule further showed a half-inhibitory concentration (IC50) in assay [2] of 1100 nM. Besides, the outcome in assay [3] was inactive.
Consider `N#Cc1ccc(C2=NOC3CCCC23)c(C(F)(F)F)c1` (racemic), for which the inhibition entry in assay [1] is “inactive”. Also, the concentration for half-maximal inhibition (IC50) in assay [2] was 447 nM. The outcome in assay [3] was inactive.
Regarding `Fc1ccc(C2=NOC3CCCCCC23)c(C(F)(F)F)c1` (stereo unspecified), the inhibition entry in assay [1] is “inactive”. Besides, the IC50 in assay [2] was 661 nM and 813 nM. The result in assay [3] was inactive.
Regarding `O=[N+]([O-])c1ccc(C2=NOC3CCCCC23)cc1C(F)(F)F` (racemic), in assay [1], the inhibition result was “inactive”. Moreover, the outcome in assay [4] and in assay [5] was Active. This molecule had a half-inhibitory concentration (IC50) in assay [2] of 120 nM. In addition, the result in assay [6] and in assay [3] was inactive.
In the case of `Fc1ccc(C2=NOC3CCCCCC23)cc1C(F)(F)F` (racemic), the inhibition entry in assay [1] is “inactive”. The IC50 in assay [2] is 11000 nM. In assay [3], the result was inactive.
For `O=[N+]([O-])c1ccc(C2=NO[C@@H]3CCCC[C@H]23)c(C(F)(F)F)c1`, the inhibition result in assay [1] is “inactive”. Also, in assay [2], the IC50 is 129 nM. Also, the result in assay [3] was inactive.
In the case of `N#Cc1ccc(C2=NO[C@@H]3CCC[C@H]23)cc1C(F)(F)F`, the inhibition entry in assay [1] was “inactive”. The molecule further had an IC50 in assay [2] of 224 nM. Moreover, the outcome in assay [3] was inactive.
For `O=[N+]([O-])c1ccc(C2=NO[C@H]3CCCCC[C@@H]23)c(C(F)(F)F)c1`, the inhibition result in assay [1] is “inactive”. Also, the IC50 in assay [2] was 389 nM. Also, the result in assay [3] was inactive.
For the molecule `O=[N+]([O-])c1ccc(C2=NO[C@@H]3CCCCC[C@H]23)c(C(F)(F)F)c1`, the inhibition entry in assay [1] was “inactive”. For the same molecule, the IC50 in assay [2] is 309 nM. In addition, the result in assay [3] was inactive.
As for `N#Cc1ccc(C2=NOC3CCCCC23)cc1C(F)(F)F` (racemic), in assay [1], the inhibition result was “inactive”. Also, the outcome in assay [4] and in assay [5] was Active. Besides, in assay [2], the IC50 is 27.5 nM. In addition, the Ratio in assay [7] stood at 8; in assay [8], 4. The outcome in assay [6] and in assay [3] was inactive.
For `N#Cc1ccc(C2=NO[C@H]3CCC[C@@H]23)cc1C(F)(F)F`, in assay [1], the inhibition result is “inactive”. Also, the half-maximal inhibitory concentration (IC50) in assay [2] was 617 nM. Moreover, in assay [3], the result was inactive.
Turning to `O=[N+]([O-])c1ccc(C2=NOC3CCCC23)c(C(F)(F)F)c1` (racemic), the inhibition result in assay [1] is “inactive”. In assay [2], the IC50 was 269 nM. Further, in assay [3], the outcome was inactive.
As to `N#Cc1ccc(C2=NOC3CCCCCCC23)cc1C(F)(F)F` (racemic), the inhibition result in assay [1] was “inactive”. In assay [2], this molecule gave an IC50 of 295 nM. Besides, the outcome in assay [3] was inactive.
Regarding `O=[N+]([O-])c1ccc(C2=NOC3CCCCCCC23)cc1C(F)(F)F` (racemic), in assay [1], the inhibition result was “inactive”. The molecule further showed a concentration for half-maximal inhibition (IC50) in assay [2] of 708 nM. In addition, the result in assay [3] was inactive.
Turning to `N#Cc1ccc(C2=NOC3CCCCCC23)cc1C(F)(F)F` (racemic), the inhibition entry in assay [1] was “inactive”. For the same molecule, the 50% inhibitory concentration (IC50) in assay [2] was 43.7 nM. Moreover, the result in assay [3] was inactive.
Turning to `O=[N+]([O-])c1ccc(C2=NO[C@H]3CCC[C@@H]23)cc1C(F)(F)F`, in assay [1], the inhibition result was “inactive”. In assay [2], this molecule showed a 50% inhibitory concentration (IC50) of 2510 nM. For the same molecule, in assay [3], the outcome was inactive.
Take `Fc1ccc(C2=NOC3CCCCCCC23)c(C(F)(F)F)c1` (cis isomer; cis): the 50% inhibitory concentration (IC50) in assay [2] was 13200 nM.
Take `O=[N+]([O-])c1ccc(C2=NO[C@@H]3CCC[C@H]23)cc1C(F)(F)F`: the inhibition result in assay [1] is “inactive”. Further, the 50% inhibitory concentration (IC50) in assay [2] is 302 nM. Moreover, the result in assay [3] was inactive.
Molecule `N#Cc1ccc(C2=NOC3CCCCC23)c(C(F)(F)F)c1` (cis isomer) had an IC50 in assay [2] of 1780 nM.
Consider `Fc1ccc(C2=NOC3CCCC23)cc1C(F)(F)F` (racemic), for which the inhibition result in assay [1] is “inactive”. In assay [2], this molecule had an IC50 of 1480 nM. The outcome in assay [3] was inactive.
On to `O=[N+]([O-])c1ccc(C2=NOC3CCCCCC23)cc1C(F)(F)F` (racemic), for which, in assay [1], the inhibition result is “inactive”. Also, in assay [2], the IC50 was 105 nM. In addition, the outcome in assay [3] was inactive.
`O=[N+]([O-])c1ccc(C2=NO[C@H]3CCCC[C@@H]23)c(C(F)(F)F)c1`: the inhibition entry in assay [1] was “inactive”. Besides, the IC50 in assay [2] was 263 nM. Moreover, the result in assay [3] was inactive.
Regarding `Fc1ccc(C2=NOC3CCCC23)c(C(F)(F)F)c1` (cis isomer; cis), in assay [2], the IC50 is 1550 nM.

A word on the IC50: it is the concentration that inhibits the measured activity by half. A high value points to a need for much substance.
